Laboratory results published in ChEMBL document CHEMBL1156073, “Hydroxamic acids as a novel family of serine racemase inhibitors: mechanistic analysis reveals different modes of interaction with the pyridoxal-5'-phosphate cofactor” (J Med Chem, 2009).
pIC50, pKi: −log10 of the molar value. One block for each compound: values may come before it. Active and inactive are the calls of the source. The calls are words filed in the database; no cut-off is given here.

Experiments:
[1] = Binding affinity to 30 mM pyridoxal-5'-phosphate assessed as formation of PLP-aldimine by ESI-MS analysis
[2] = target: T1, Serine racemase (Mus musculus) (UniProt Q9QZX7); experiment: Inhibition of mouse recombinant serine racemase expressed in Escherichia coli MC1061 assessed as formation of D-serine at 5 mM after 30 mins by HPLC analysis
T1 sequence (whole entry): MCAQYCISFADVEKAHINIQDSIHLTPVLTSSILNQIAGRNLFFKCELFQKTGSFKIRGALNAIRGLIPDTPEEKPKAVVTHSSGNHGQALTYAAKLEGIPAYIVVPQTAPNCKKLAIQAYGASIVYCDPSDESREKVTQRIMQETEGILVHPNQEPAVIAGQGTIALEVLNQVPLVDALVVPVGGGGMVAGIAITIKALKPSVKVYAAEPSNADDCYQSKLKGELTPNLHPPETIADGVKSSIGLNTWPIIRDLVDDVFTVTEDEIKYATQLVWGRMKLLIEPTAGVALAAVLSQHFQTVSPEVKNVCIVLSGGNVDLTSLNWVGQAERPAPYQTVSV
Summary of the method: (§1)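 Mouse SR (E. coli MC1061, arabinose-induced, three-step chromatography, ~90% pure) incubated in pH 8.0 buffer with 10 μM PLP, 1 mM ATP, 1 mM MgCl2, 5 mM DTT. Screening used 5 mM L-serine and 5 mM test compound; IC50 runs varied inhibitor at 5 mM L-serine. 30 min at 37 C, stopped with 0.3 M HClO4; D-serine quantified by HPLC. Duplicate or triplicate runs.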

[3] = Binding affinity to pyridoxal-5'-phosphate assessed as formation of syn- and anti-PLP-aldoxime after 20 hrs by NMR spectroscopy
Summary of the method: (§2)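 Compound and PLP solutions prepared in 100 mM phosphate buffer in D2O, pD held near 8.0; chemical shifts followed by NMR after mixing.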

[4] = target: T2, Serine racemase (Mus musculus, UniProt Q9QZX7); experiment: Inhibition of mouse recombinant serine racemase expressed in Escherichia coli MC1061 assessed as formation of D-serine after 30 mins by HPLC analysis; summary of the method: as §1
T2 sequence (Q9QZX7 whole entry): T1 sequence (whole entry)

[5] = Chemical stability assessed as hydrolysis-associated hydroxylamine formation at 0.05 mM after 1 hr in phosphate buffer of pH 8; type: physicochemical; settings: pH 8, 1 h, 50 µM
Summary of the method: (§3)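 Compound at 0.5 mM or 0.05 mM, diluted from fresh 10 mM stocks, held in 100 mM phosphate buffer pH 8.0 or 7.4 at room temperature for 0, 30 or 60 min. Picrylsulfonic acid then added; released hydroxylamine read as absorbance at 494 nm 15 min later.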

[6] = Binding affinity to pyridoxal-5'-phosphate assessed as formation of PLP-aldoxime at 5 mM after 1 hr by UV/vis spectroscopy
Summary of the method: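 PLP and compound solutions in 100 mM phosphate buffer pH 8.0 mixed 1:1, giving 300 μM PLP and 5 mM compound final. Incubated 1 h at room temperature, then absorbance scanned from 310 to 500 nm.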

[7] = Binding affinity to pyridoxal-5'-phosphate assessed as formation of PLP-aldoxime by ESI-MS analysis
Summary of the method: (§4)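 Compound weighed into PLP stock at about 1:1 molar ratio with PLP, with or without 200 mM ammonium sulfate pH 8.0. Mixture diluted 40- to 100-fold in water and analysed by ESI-MS in negative ion mode.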

[8] = Chemical stability assessed as hydrolysis-associated hydroxylamine formation at 0.05 mM after 1 hr in phosphate buffer of pH 7.4; type: physicochemical; settings: pH 7.4, 1 h, 50 µM; summary of the method: as §3
[9] = target: T2, Serine racemase; experiment: Inhibition of mouse recombinant serine racemase transfected in bacterial expression system
[10] = Binding affinity to pyridoxal-5'-phosphate assessed as formation of PLP-aldimine at active site by ESI-MS analysis; summary of the method: as §4
[11] = Binding affinity to pyridoxal-5'-phosphate assessed as formation of syn- and anti-PLP-aldoxime by NMR spectroscopy; summary of the method: as §2

- Activity [1]: Active
SMILES: N[C@@H](CO)C(=O)O

- inhibition [2]: inactive
SMILES: O=C(NO)c1ccc([N+](=O)[O-])cc1

- Activity [3]: Active
- pIC50 [4]: 3.77
- Stability [5]: Unstable
- Activity [6]: Active
- Activity [7]: Active
- Stability [8]: Unstable
SMILES: O=C(CCCC(=O)NO)NO [GLUTARODIHYDROXAMIC ACID]

- pKi [9]: 4.15
SMILES: O=C(O)CC(=O)O [MALONIC ACID]

- inhibition [2]: inactive
- Activity [1]: Active
- Activity [10]: inactive
SMILES: NC(CO)C(=O)NO (centres undefined)

- inhibition [2]: inactive
SMILES: O=C(NO)c1ccc(Cl)cc1

- inhibition [2]: inactive
- Activity [11]: Active
- Activity [6]: inactive
- Activity [7]: inactive
SMILES: CC(=O)NO

- pKi [9]: 4.37
SMILES: N[C@@H](C(=O)O)[C@H](O)C(=O)O

- inhibition [2]: inactive
SMILES: Nc1ccc(C(=O)NO)cc1
